# Results reported in ChEMBL document CHEMBL1156155, “Synthesis and anticancer activity evaluation of 2(4-alkoxyphenyl)cyclopropyl hydrazides and triazolo phthalazines” (Bioorg Med Chem, 2010).
# Calls of active or inactive are those of the source. The rule behind the calls is not given here.
# Test system: U-373MG ATCC
# Test: Anticancer activity against human U373 cells assessed as cell death at 10 uM for 3 days by quantitative video microscopy
# Type: functional, cell-based
# Settings: not given
# Summary of the method: (§1)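 U373 glioblastoma cells filmed by computer-assisted phase-contrast (quantitative videomicroscopy) over three days of culture with or without compound. Cell population growth is judged from morphology: reduced proliferation is taken as cytostatic effect, direct cell killing as cytotoxic effect, and round-shaped cells as cell death. Comparison is against untreated control.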
row,Structure (SMILES),Activity
1,CC(C)=CCC/C(C)=C/COc1ccc(C2CC2C(=O)NNc2nncc3ccccc23)cc1 (stereo not drawn),inactive

# Test system: A549
# Test: Growth inhibition of human A549 cells after 72 hrs by MTT assay
# Type: functional, cell-based
# Settings: A549, 72 h
# Summary of the method: (§2)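 MTT colorimetric growth assay. Cells are seeded at 10,000–40,000 cells/mL depending on cell type and allowed to plate for 24 h, then cultured 72 h with or without compound. Formazan from mitochondrial MTT reduction is read spectrophotometrically at 570 nm (reference 630 nm). IC50 is the growth-inhibitory concentration.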
row,Structure (SMILES),IC50 [µM]
1,CC(C)=CCC/C(C)=C/COc1ccc(C2CC2c2nnc3c4ccccc4cnn23)cc1 (stereo not drawn),45
2,CC(C)=CCOc1ccc(C2CC2C(=O)NNC(=O)c2ccncc2)cc1 (stereo not drawn),> 100
3,COc1ccc(C2CC2C(=O)NNC(=O)c2ccncc2)cc1 (stereo not drawn),> 100
4,COc1ccc(C2CC2c2nnc3c4ccccc4cnn23)cc1 (stereo not drawn),40
5,O=C(NNC(=O)C1CC1c1ccc(OC(F)(F)F)cc1)c1ccncc1 (stereo not drawn),56
6,O=C(NNc1nncc2ccccc12)C1CC1c1ccc(OCC(F)(F)F)cc1 (stereo not drawn),48
7,CC(C)=CCOc1ccc(C2CC2c2nnc3c4ccccc4cnn23)cc1 (stereo not drawn),56

# The remaining lines, values ahead:
row,IC50 [µM],Structure (SMILES)
1,96,COc1ccc(C2CC2C(=O)NNc2nncc3ccccc23)cc1 (stereo not drawn)
2,43,CCOc1ccc(C2CC2C(=O)NNC(=O)c2ccncc2)cc1 (stereo not drawn)
3,82,CC(C)=CCOc1ccc(C2CC2C(=O)NNc2nncc3ccccc23)cc1 (stereo not drawn)
4,37,FC(F)(F)Oc1ccc(C2CC2c2nnc3c4ccccc4cnn23)cc1 (stereo not drawn)
5,64,FC(F)(F)COc1ccc(C2CC2c2nnc3c4ccccc4cnn23)cc1 (stereo not drawn)
6,10,O=C(NNC(=O)C1CC1c1ccc(OCC(F)(F)F)cc1)c1ccncc1 (stereo not drawn)
7,36,CC(C)=CCC/C(C)=C/COc1ccc(C2CC2C(=O)NNc2nncc3ccccc23)cc1 (stereo not drawn)
8,87,O=C(NNc1nncc2ccccc12)C1CC1c1ccc(OC(F)(F)F)cc1 (stereo not drawn)
9,78,CC(C)=CCC/C(C)=C/COc1ccc(C2CC2C(=O)NNC(=O)c2ccncc2)cc1 (stereo not drawn)
10,66,CCOc1ccc(C2CC2c2nnc3c4ccccc4cnn23)cc1 (stereo not drawn)
11,> 100,CCOc1ccc(C2CC2C(=O)NNc2nncc3ccccc23)cc1 (stereo not drawn)

# Test system: U-373MG ATCC
# Test: Anticancer activity against human U373 cells assessed as reduction in cell proliferation at 5 uM for 3 days by quantitative video microscopy relative to control
# Type: functional, cell-based
# Settings: not given
# Summary of the method: as §1
row,Structure (SMILES),Activity
1,CC(C)=CCOc1ccc(C2CC2c2nnc3c4ccccc4cnn23)cc1 (stereo not drawn),Active

# Test system: SK-MEL
# Test: Growth inhibition of human SK-MEL cells after 72 hrs by MTT assay
# Type: functional, cell-based
# Settings: not given
# Summary of the method: as §2
row,Structure (SMILES),IC50 [µM]
1,CC(C)=CCC/C(C)=C/COc1ccc(C2CC2c2nnc3c4ccccc4cnn23)cc1 (stereo not drawn),72
2,COc1ccc(C2CC2c2nnc3c4ccccc4cnn23)cc1 (stereo not drawn),40
3,O=C(NNc1nncc2ccccc12)C1CC1c1ccc(OCC(F)(F)F)cc1 (stereo not drawn),29
4,CC(C)=CCOc1ccc(C2CC2c2nnc3c4ccccc4cnn23)cc1 (stereo not drawn),26

# Second part, the compound after the results:
row,IC50 [µM],Structure (SMILES)
1,68,COc1ccc(C2CC2C(=O)NNc2nncc3ccccc23)cc1 (stereo not drawn)
2,67,CC(C)=CCOc1ccc(C2CC2C(=O)NNc2nncc3ccccc23)cc1 (stereo not drawn)
3,57,FC(F)(F)Oc1ccc(C2CC2c2nnc3c4ccccc4cnn23)cc1 (stereo not drawn)
4,29,FC(F)(F)COc1ccc(C2CC2c2nnc3c4ccccc4cnn23)cc1 (stereo not drawn)
5,81,O=C(NNC(=O)C1CC1c1ccc(OCC(F)(F)F)cc1)c1ccncc1 (stereo not drawn)
6,25,CC(C)=CCC/C(C)=C/COc1ccc(C2CC2C(=O)NNc2nncc3ccccc23)cc1 (stereo not drawn)
7,29,O=C(NNc1nncc2ccccc12)C1CC1c1ccc(OC(F)(F)F)cc1 (stereo not drawn)

# Test system: U-373MG ATCC
# Test: Cytostatic activity against human U373 cells assessed as increase in mitosis duration at 10 uM after 3 days by quantitative video microscopy relative to control
# Type: functional, cell-based
# Settings: not given
# Summary of the method: (§3)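 Human U373 glioblastoma cultures are recorded by quantitative videomicroscopy with or without compound. In-house software scores mitosis duration (min) and mitosis number, with number normalized to initial cell count at t = 0 h. Values are compared with untreated control.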
row,Structure (SMILES),Activity
1,CC(C)=CCC/C(C)=C/COc1ccc(C2CC2C(=O)NNc2nncc3ccccc23)cc1 (stereo not drawn),Active

# Test system: U-373MG ATCC
# Test: Anticancer activity against human U373 cells assessed as cell death at 5 uM for 3 days by quantitative video microscopy
# Type: functional, cell-based
# Settings: not given
# Summary of the method: as §1
row,Structure (SMILES),Activity
1,CC(C)=CCOc1ccc(C2CC2c2nnc3c4ccccc4cnn23)cc1 (stereo not drawn),inactive

# Test system: MCF7
# Test: Growth inhibition of human MCF7 cells after 72 hrs by MTT assay
# Type: functional, cell-based
# Settings: MCF7, 72 h
# Summary of the method: as §2
row,Structure (SMILES),IC50 [µM]
1,CC(C)=CCC/C(C)=C/COc1ccc(C2CC2c2nnc3c4ccccc4cnn23)cc1 (stereo not drawn),9
2,COc1ccc(C2CC2c2nnc3c4ccccc4cnn23)cc1 (stereo not drawn),29
3,O=C(NNc1nncc2ccccc12)C1CC1c1ccc(OCC(F)(F)F)cc1 (stereo not drawn),8
4,CC(C)=CCOc1ccc(C2CC2c2nnc3c4ccccc4cnn23)cc1 (stereo not drawn),19

# Next, values leading:
row,IC50 [µM],Structure (SMILES)
1,72,COc1ccc(C2CC2C(=O)NNc2nncc3ccccc23)cc1 (stereo not drawn)
2,69,CC(C)=CCOc1ccc(C2CC2C(=O)NNc2nncc3ccccc23)cc1 (stereo not drawn)
3,37,FC(F)(F)Oc1ccc(C2CC2c2nnc3c4ccccc4cnn23)cc1 (stereo not drawn)
4,37,FC(F)(F)COc1ccc(C2CC2c2nnc3c4ccccc4cnn23)cc1 (stereo not drawn)
5,34,O=C(NNC(=O)C1CC1c1ccc(OCC(F)(F)F)cc1)c1ccncc1 (stereo not drawn)
6,23,CC(C)=CCC/C(C)=C/COc1ccc(C2CC2C(=O)NNc2nncc3ccccc23)cc1 (stereo not drawn)
7,54,O=C(NNc1nncc2ccccc12)C1CC1c1ccc(OC(F)(F)F)cc1 (stereo not drawn)

# Test system: U-373MG ATCC
# Test: Anticancer activity against human U373 cells assessed as reduction in cell proliferation at 10 uM for 3 days by quantitative video microscopy relative to control
# Type: functional, cell-based
# Settings: not given
# Summary of the method: as §1
row,Structure (SMILES),Activity
1,CC(C)=CCC/C(C)=C/COc1ccc(C2CC2C(=O)NNc2nncc3ccccc23)cc1 (stereo not drawn),Active

# Test system: U-373MG ATCC
# Test: Cytostatic activity against human U373 cells assessed as decrease in mitosis duration at 5 uM after 3 days by quantitative video microscopy relative to control
# Type: functional, cell-based
# Settings: not given
# Summary of the method: as §3
row,Structure (SMILES),Activity
1,CC(C)=CCOc1ccc(C2CC2c2nnc3c4ccccc4cnn23)cc1 (stereo not drawn),Active

# Test system: not listed separately
# Test: Growth inhibition of human OE21 cells after 72 hrs by MTT assay
# Type: functional, cell-based
# Settings: OE21, 72 h
# Summary of the method: as §2
row,Structure (SMILES),IC50 [µM]
1,COc1ccc(C2CC2C(=O)NNc2nncc3ccccc23)cc1 (stereo not drawn),48
2,CC(C)=CCC/C(C)=C/COc1ccc(C2CC2c2nnc3c4ccccc4cnn23)cc1 (stereo not drawn),5
3,COc1ccc(C2CC2c2nnc3c4ccccc4cnn23)cc1 (stereo not drawn),26
4,CC(C)=CCOc1ccc(C2CC2C(=O)NNc2nncc3ccccc23)cc1 (stereo not drawn),38
5,FC(F)(F)Oc1ccc(C2CC2c2nnc3c4ccccc4cnn23)cc1 (stereo not drawn),30
6,FC(F)(F)COc1ccc(C2CC2c2nnc3c4ccccc4cnn23)cc1 (stereo not drawn),9
7,O=C(NNc1nncc2ccccc12)C1CC1c1ccc(OCC(F)(F)F)cc1 (stereo not drawn),17
8,O=C(NNC(=O)C1CC1c1ccc(OCC(F)(F)F)cc1)c1ccncc1 (stereo not drawn),31
9,CC(C)=CCC/C(C)=C/COc1ccc(C2CC2C(=O)NNc2nncc3ccccc23)cc1 (stereo not drawn),9
10,O=C(NNc1nncc2ccccc12)C1CC1c1ccc(OC(F)(F)F)cc1 (stereo not drawn),42
11,CC(C)=CCOc1ccc(C2CC2c2nnc3c4ccccc4cnn23)cc1 (stereo not drawn),8

# Test system: not listed separately
# Test: Growth inhibition of human U373 cells after 72 hrs by MTT assay
# Type: functional, cell-based, U-373MG ATCC
# Settings: U373 MG
# Summary of the method: as §2
row,Structure (SMILES),IC50 [µM]
1,COc1ccc(C2CC2C(=O)NNc2nncc3ccccc23)cc1 (stereo not drawn),83
2,CC(C)=CCC/C(C)=C/COc1ccc(C2CC2c2nnc3c4ccccc4cnn23)cc1 (stereo not drawn),63
3,CC(C)=CCOc1ccc(C2CC2C(=O)NNC(=O)c2ccncc2)cc1 (stereo not drawn),> 100
4,COc1ccc(C2CC2C(=O)NNC(=O)c2ccncc2)cc1 (stereo not drawn),> 100
5,COc1ccc(C2CC2c2nnc3c4ccccc4cnn23)cc1 (stereo not drawn),28
6,CCOc1ccc(C2CC2C(=O)NNC(=O)c2ccncc2)cc1 (stereo not drawn),63
7,CC(C)=CCOc1ccc(C2CC2C(=O)NNc2nncc3ccccc23)cc1 (stereo not drawn),81
8,O=C(NNC(=O)C1CC1c1ccc(OC(F)(F)F)cc1)c1ccncc1 (stereo not drawn),37
9,FC(F)(F)Oc1ccc(C2CC2c2nnc3c4ccccc4cnn23)cc1 (stereo not drawn),37
10,FC(F)(F)COc1ccc(C2CC2c2nnc3c4ccccc4cnn23)cc1 (stereo not drawn),58
11,O=C(NNc1nncc2ccccc12)C1CC1c1ccc(OCC(F)(F)F)cc1 (stereo not drawn),25
12,O=C(NNC(=O)C1CC1c1ccc(OCC(F)(F)F)cc1)c1ccncc1 (stereo not drawn),19
13,CC(C)=CCC/C(C)=C/COc1ccc(C2CC2C(=O)NNc2nncc3ccccc23)cc1 (stereo not drawn),9
14,O=C(NNc1nncc2ccccc12)C1CC1c1ccc(OC(F)(F)F)cc1 (stereo not drawn),85
15,CC(C)=CCOc1ccc(C2CC2c2nnc3c4ccccc4cnn23)cc1 (stereo not drawn),4
16,CC(C)=CCC/C(C)=C/COc1ccc(C2CC2C(=O)NNC(=O)c2ccncc2)cc1 (stereo not drawn),84
17,CCOc1ccc(C2CC2c2nnc3c4ccccc4cnn23)cc1 (stereo not drawn),44
18,CCOc1ccc(C2CC2C(=O)NNc2nncc3ccccc23)cc1 (stereo not drawn),91

# Test system: PC-3
# Test: Growth inhibition of human PC3 cells after 72 hrs by MTT assay
# Type: functional, cell-based
# Settings: PC-3, 72 h
# Summary of the method: as §2
row,Structure (SMILES),IC50 [µM]
1,CC(C)=CCC/C(C)=C/COc1ccc(C2CC2c2nnc3c4ccccc4cnn23)cc1 (stereo not drawn),8
2,CC(C)=CCOc1ccc(C2CC2C(=O)NNC(=O)c2ccncc2)cc1 (stereo not drawn),> 100
3,COc1ccc(C2CC2C(=O)NNC(=O)c2ccncc2)cc1 (stereo not drawn),> 100
4,COc1ccc(C2CC2c2nnc3c4ccccc4cnn23)cc1 (stereo not drawn),29
5,O=C(NNC(=O)C1CC1c1ccc(OC(F)(F)F)cc1)c1ccncc1 (stereo not drawn),> 100
6,O=C(NNc1nncc2ccccc12)C1CC1c1ccc(OCC(F)(F)F)cc1 (stereo not drawn),67
7,CC(C)=CCOc1ccc(C2CC2c2nnc3c4ccccc4cnn23)cc1 (stereo not drawn),22

# Second part, the compound after the results:
row,IC50 [µM],Structure (SMILES)
1,64,COc1ccc(C2CC2C(=O)NNc2nncc3ccccc23)cc1 (stereo not drawn)
2,> 100,CCOc1ccc(C2CC2C(=O)NNC(=O)c2ccncc2)cc1 (stereo not drawn)
3,81,CC(C)=CCOc1ccc(C2CC2C(=O)NNc2nncc3ccccc23)cc1 (stereo not drawn)
4,49,FC(F)(F)Oc1ccc(C2CC2c2nnc3c4ccccc4cnn23)cc1 (stereo not drawn)
5,38,FC(F)(F)COc1ccc(C2CC2c2nnc3c4ccccc4cnn23)cc1 (stereo not drawn)
6,44,O=C(NNC(=O)C1CC1c1ccc(OCC(F)(F)F)cc1)c1ccncc1 (stereo not drawn)
7,24,CC(C)=CCC/C(C)=C/COc1ccc(C2CC2C(=O)NNc2nncc3ccccc23)cc1 (stereo not drawn)
8,92,O=C(NNc1nncc2ccccc12)C1CC1c1ccc(OC(F)(F)F)cc1 (stereo not drawn)
9,> 100,CC(C)=CCC/C(C)=C/COc1ccc(C2CC2C(=O)NNC(=O)c2ccncc2)cc1 (stereo not drawn)
10,> 100,CCOc1ccc(C2CC2c2nnc3c4ccccc4cnn23)cc1 (stereo not drawn)
11,94,CCOc1ccc(C2CC2C(=O)NNc2nncc3ccccc23)cc1 (stereo not drawn)
